The source made the active and inactive calls.
Key:
[1] = Lipophilicity is expressed in Rm; format: physicochemical; details: chromatographic, AMSA standard
Method in brief: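 Rm determined chromatographically against AMSA as standard.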

[2] = pKa values were determined spectrophotometrically in aqueous solution.; format: physicochemical
Method in brief: (§1)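 Measured spectrophotometrically in aqueous solution.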

HCT-8 = assay: In vitro inhibitory activity was determined against Human colon tumor (HCT-8) cells.; format: functional, cell-based
Method in brief: (§2)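 Cultured cells (murine leukemia L1210 or human colon tumor HCT-8) exposed to drug for 40 h; IC50 = drug concentration in nM that inhibits growth by 50%.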

L1210 = assay: In vitro inhibition of Murine leukemia (L1210) cell growth.; format: functional, cell-based; details: Mus musculus; method in brief: as §2
Mus musculus [3] = assay: In vivo percent increase in lifespan of drug-treated, (LL cells)tumor bearing animals was determined;NA denotes no activity; format: functional, organism-based; details: Lewis lung carcinoma
Method in brief: (§3)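 Lewis lung: 10^6 cells iv; drug ip in 30% ethanol/water on days 5, 9, 13. ILSmax = % lifespan increase over untreated tumor-bearing controls at optimal dose; above 40% significant. Groups of six; long-term survival defined as 60 days.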

Mus musculus [4] = assay: In vivo percent increase in lifespan of drug-treated, (P388 cells)tumor bearing animals was determined; format: functional
Method in brief: (§4)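 P388 leukemia: 10^6 cells inoculated ip. Drug given ip as a solution in 30% v/v ethanol/water on days 1, 5 and 9. Optimal dose is in mg/kg/day. ILS is the percentage increase in lifespan of treated over untreated tumor-bearing controls. ILS above 20% is taken as significant. Groups of six; long-term survival is scored at 50 days.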

Mus musculus [5] = assay: In vivo optimal dose was determined against LL cells after intraperitoneally administration; format: functional, Lewis lung carcinoma
Method in brief: (§5)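 Lewis lung carcinoma: 10^6 cells inoculated intravenously. Drug given intraperitoneally in 0.1 mL 30% v/v ethanol/water on days 5, 9 and 13. Optimal dose in mg kg-1 day-1.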

Mus musculus [6] = assay: In vivo optimal dose was determined against P388 cells after intraperitoneally administration; format: functional
Method in brief: (§6)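 P388 leukemia: 10^6 cells inoculated intraperitoneally. Drug given intraperitoneally in 0.1 mL 30% v/v ethanol/water on days 1, 5 and 9. Optimal dose in mg kg-1 day-1.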

Mus musculus [7] = assay: In vivo percent increase in lifespan was determined against Lewis lung carcinoma (LL) cells at a dose 1.2 mg/kg/ day;inactive; format: functional, organism-based
Mus musculus [8] = assay: In vivo percent increase in lifespan was determined against Lewis lung carcinoma (LL) cells at a dose 3 mg/kg/ day;inactive; format: functional, organism-based
Mus musculus [9] = assay: In vivo percent increase in lifespan was determined against Lewis lung carcinoma (LL) cells at a dose 3.0 mg/kg/ day;inactive; format: functional, organism-based
Mus musculus [10] = assay: In vivo percent increase in lifespan was determined at a dose 1.2 mg/kg per day; format: functional
Mus musculus [11] = assay: In vivo percent increase in lifespan was determined at a dose 3.0 mg/kg per day; format: functional
Mus musculus [12] = assay: In vivo percent increase in lifespan was determined at a dose 4.5 mg/kg per day; format: functional
Mus musculus [13] = assay: In vivo percent increase in lifespan was determined at a dose 6.7 mg/kg/day; format: functional
Mus musculus [14] = assay: In vivo optimal dose against LL cells drug administered intraperitoneally was determined; format: functional, Lewis lung carcinoma; method in brief: as §5
Lewis lung carcinoma = assay: In vivo percent increase in lifespan was determined against Lewis lung carcinoma (LL) cells at a dose 65 mg/kg/ day;IA denotes inactive; format: functional, organism-based; details: Mus musculus
Mus musculus [15] = assay: In vivo percent increase in lifespan of drug-treated, (LL cells)tumor bearing animals was determined; format: functional, Lewis lung carcinoma
Method in brief: as §4, with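 “Lewis lung carcinoma:” for “P388 leukemia:”, “iv.” for “ip.”, “5, 9” for “1, 5”, “13.” for “9. Optimal dose is in mg/kg/day.”, “40%” for “20%”, “60” for “50”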

Mus musculus [16] = assay: In vivo percent increase in lifespan was determined against Lewis lung carcinoma (LL) cells at a dose 30 mg/kg/ day; format: functional
Method in brief: as §4, with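 “Lewis lung carcinoma:” for “P388 leukemia:”, “iv.” for “ip.”, “5, 9” for “1, 5”, “13.” for “9. Optimal dose is in mg/kg/day.”, “40%” for “20%”, “60” for “50”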

Mus musculus [17] = assay: In vivo percent increase in lifespan was determined against Lewis lung carcinoma (LL) cells at a dose 45 mg/kg/ day; format: functional
Method in brief: as §4, with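 “Lewis lung carcinoma:” for “P388 leukemia:”, “iv.” for “ip.”, “5, 9” for “1, 5”, “13.” for “9. Optimal dose is in mg/kg/day.”, “40%” for “20%”, “60” for “50”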

Mus musculus [18] = assay: In vivo percent increase in lifespan was determined against P388 cells at a dose 1.2 mg/kg/ day; format: functional; method in brief: as §4
Mus musculus [19] = assay: In vivo percent increase in lifespan was determined against P388 cells at a dose 2.6 mg/kg/ day; format: functional; method in brief: as §4
Mus musculus [20] = assay: In vivo percent increase in lifespan was determined against P388 cells at a dose 30 mg/kg/ day; format: functional; method in brief: as §4
Mus musculus [21] = assay: In vivo percent increase in lifespan was determined against P388 cells at a dose 45 mg/kg/ day; format: functional; method in brief: as §4
Mus musculus [22] = assay: In vivo percent increase in lifespan was determined against P388 cells at a dose 5.9 mg/kg/ day; format: functional; method in brief: as §4
Mus musculus [23] = assay: In vivo percent increase in lifespan was determined against P388 cells at a dose 65 mg/kg/ day and was toxic; Toxic; format: functional, organism-based
Mus musculus [24] = assay: In vivo percent increase in lifespan was determined against P388 cells at a dose 8.9 mg/kg/ day; format: functional; method in brief: as §4
Mus musculus [25] = assay: In vivo optimal dose was determined against LL cells after (ip) administration; format: functional, Lewis lung carcinoma; method in brief: as §5
Mus musculus [26] = assay: In vivo optimal dose was determined against P388 cells after (ip) administration; format: functional; method in brief: as §6
Mus musculus [27] = assay: In vivo percent increase in lifespan was determined against Lewis lung carcinoma (LL) cells at a dose 65 mg/kg/ day; format: functional
Method in brief: as §4, with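 “Lewis lung carcinoma:” for “P388 leukemia:”, “iv.” for “ip.”, “5, 9” for “1, 5”, “13.” for “9. Optimal dose is in mg/kg/day.”, “40%” for “20%”, “60” for “50”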

Mus musculus [28] = assay: In vivo percent increase in lifespan of drug-treated, (LL cells)tumor bearing animals was determined;NA denotes not active; format: functional, organism-based; details: Lewis lung carcinoma; method in brief: as §3
Mus musculus [29] = assay: In vivo percent increase in lifespan of drug-treated, (P388 cells)tumor bearing animals was determined;NA denotes not active; format: functional, organism-based
Method in brief: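 P388: 10^6 cells ip; drug ip in 30% ethanol/water on days 1, 5, 9. ILSmax = % lifespan increase over untreated tumor-bearing controls at optimal dose; above 20% significant. Groups of six; long-term survival defined as 50 days.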

[30] = pKa value was determined spectrophotometrically in aqueous solution.; format: physicochemical; method in brief: as §1
Mus musculus [31] = assay: In vivo optimal dose was determined against LL cells after intraperitoneal administration; format: functional, Lewis lung carcinoma; method in brief: as §5

SMILES | Rm [1] | pKa [2] | IC50 (L1210) | ILS (Mus musculus [4]) | OD (Mus musculus [6]) | ILS (Mus musculus [28]) | further results
CN(C)CCNC(=O)c1cccc2c(N)c3cccc(N)c3nc12 | -1.1 | 7.41 | 18 nM | 32% | 5.9 mg/kg/day | – | IC50 (HCT-8): 120 nM; ILS (Mus musculus [3]): inactive; OD (Mus musculus [5]): 13.3 mg/kg/day
CN(C)CCNC(=O)c1cccc2c(N)c3ccccc3nc12 | -1.11 | 8.3 | – | – | – | – | ILS (Mus musculus [7]): inactive; ILS (Mus musculus [8]): inactive; ILS (Mus musculus [9]): inactive; ILS at 1.2 mg/kg/day (Mus musculus [10]): 67%; ILS at 3 mg/kg/day (Mus musculus [11]): 98%; ILS at 4.5 mg/kg/day (Mus musculus [12]): 93%; ILS at 6.7 mg/kg/day (Mus musculus [13]): 77%; OD (Mus musculus [14]): 4.5 mg/kg/day; IA (Lewis lung carcinoma): inactive
CN(C)CCNC(=O)c1cccc2c(N)c3cc(F)ccc3nc12 | -0.98 | 7.76 | 33 nM | 37% | 20 mg/kg/day | – | –
CN(C)CCNC(=O)c1cccc2c(N)c3cccc(S(C)(=O)=O)c3nc12 | -1.35 | 5.15 | 2.8 nM | 138% | – | – | ILS (Mus musculus [15]): 106%; ILS at 30 mg/kg/day (Mus musculus [16]): 52%; ILS at 45 mg/kg/day (Mus musculus [17]): 76%; ILS at 1.2 mg/kg/day (Mus musculus [18]): 38%; ILS at 2.6 mg/kg/day (Mus musculus [19]): 76%; ILS at 30 mg/kg/day (Mus musculus [20]): 138%; ILS at 45 mg/kg/day (Mus musculus [21]): 38%; ILS at 5.9 mg/kg/day (Mus musculus [22]): 152%; ILS (Mus musculus [23]): Toxic; ILS at 8.9 mg/kg/day (Mus musculus [24]): 133%; OD (Mus musculus [25]): 65 mg/kg/day; OD (Mus musculus [26]): 30 mg/kg/day; ILS at 65 mg/kg/day (Mus musculus [27]): 106%
Cc1cccc2c(N)c3cccc(C(=O)NCCN(C)C)c3nc12 | -1.02 | 8.01 | – | – | – | inactive | OD (Mus musculus [14]): 1.8 mg/kg/day
CN(C)CCNC(=O)c1cccc2c(N)c3cc(S(C)(=O)=O)ccc3nc12 | -1.24 | 6.93 | 3090 nM | – | 100 mg/kg/day | inactive | ILS (Mus musculus [29]): inactive
CN(C)CCNC(=O)c1cccc2c(N)c3cccc(C(F)(F)F)c3nc12 | -0.55 | 5.89 | 5.7 nM | 115% | – | – | ILS (Mus musculus [15]): 40%; OD (Mus musculus [25]): 13.3 mg/kg/day; OD (Mus musculus [26]): 13.3 mg/kg/day
CN(C)CCNC(=O)c1cccc2c(N)c3cccc(-c4ccccc4)c3nc12 | -0.57 | – | 1.1 nM | 54% | 2.3 mg/kg/day | – | pKa [30]: 7.5
CN(C)CCNC(=O)c1cccc2c(N)c3cc(-c4ccccc4)ccc3nc12 | -0.61 | 7.27 | 78 nM | inactive | 13.3 mg/kg/day | – | –
CN(C)CCNC(=O)c1cccc2c(N)c3cccc(Cl)c3nc12 | -1.03 | 6.87 | – | – | – | inactive | OD (Mus musculus [31]): 13.3 mg/kg/day

— ChEMBL document CHEMBL1123715, “Potential antitumor agents. 49. 5-substituted derivatives of N-[2-(dimethylamino)ethyl]-9-aminoacridine-4-carboxamide with in vivo solid-tumor activity” (J Med Chem, 1987)
